Experimental data collected from several papers.
Compare with care: the assays were run in different laboratories.
Target: Wee1-like protein kinase 2 (WEE2, Homo sapiens, UniProt P0C1S8)

c1cncc(-c2cccc(Nc3nccc(NC4CCCCC4)n3)c2)c1  remaining binding (binding, competition with immobilised ligand; 10 µM): 100%
FC(F)(F)c1ccc2c(c1)nc(-c1cccnc1)n2C1CC1  remaining binding (cell-free assay, competition with immobilised ligand; 1 µM): 100%
CCN1CCN(Cc2ccc(C(=O)Nc3ccc(C)c(Oc4ccc5c(c4)CC(=O)N5)c3)cc2C(F)(F)F)CC1  remaining binding (binding, competition with immobilised ligand; 1 µM): 100%
COc1cnc(Nc2cccc(S(N)(=O)=O)c2)nc1N1CCN(c2ccccc2)C(=O)C1  remaining binding (binding, competition with immobilised ligand; 1 µM): 100%
FC(F)(F)Oc1cccc(-c2cnc3ccc(-c4ccncc4)nn23)c1  remaining binding (binding, competition with immobilised ligand; 5 µM): 86%
O=C(c1ccc(Nc2ncc(Cl)c(-c3cc4ccccc4s3)n2)cc1)N1CCC(N2CCCC2)CC1  remaining binding (binding, competition with immobilised ligand; 1 µM): 27%
CNC(=O)[C@@H]1CC[C@@H](n2c(-c3ccc4cnccc4c3)nc3ccc(C(=O)NCc4cccc(C(N)=O)c4)cc32)C1  remaining binding (binding, competition with immobilised ligand; 1 µM): 100%
COc1ccnn2ncc(-c3ccnc(N(C)C)n3)c12  remaining binding (binding; 1 µM): 96%
NS(=O)(=O)c1cc(NC(=O)Cc2ccccc2)ccc1Oc1cccc(Cl)c1  remaining binding (cell-free assay, competition with immobilised ligand; 1 µM): 78%
N[C@H]1CCN(c2nccc(-c3cnn4ncccc34)n2)C1  remaining binding (binding; 1 µM): 100%
O=C1CCc2cc(Nc3cc(OC4CCOCC4)c([N+](=O)[O-])cc3Cl)ccc2N1  remaining binding (cell-free assay, competition with immobilised ligand; 1 µM): 96%
O=C(c1ccc(Nc2ncc(Cl)c(-c3ccc(Cl)s3)n2)cc1)N1CCC(N2CCCC2)CC1  remaining binding (binding, competition with immobilised ligand; 1 µM): 8.4%
CN(C)c1nccc(-c2cnn3ncccc23)n1  remaining binding (binding; 1 µM): 100%
COc1cccc(CNC(=O)c2nc3scc(COCc4ccc(C(=O)O)cc4)c3c(=O)[nH]2)c1  remaining binding (cell-free assay, competition with immobilised ligand; 1 µM): 96.9%
O=C(NCC1CCOCC1)c1n[nH]cc1NC(=O)c1c(F)cccc1F  remaining binding (binding, competition with immobilised ligand; 1 µM): 100%
C[C@H]1CCN(c2nccc(-c3cnn4ncccc34)n2)C1  remaining binding (binding; 1 µM): 100%
CNC(=O)c1ccc(Nc2ncc(C(F)(F)F)c(NCc3nccnc3N(C)S(C)(=O)=O)n2)cc1  remaining binding (cell-free assay, competition with immobilised ligand; 0.1 µM): 97%
Cc1cnn2ncc(-c3ccnc(N(C)C)n3)c2c1  remaining binding (binding; 1 µM): 100%
CNCc1ccccc1-c1csc([C@@H](C)Nc2nc(C)nc3cc(OC)c(OC)cc23)c1  remaining binding (cell-free assay, competition with immobilised ligand; 1 µM): 100%
CN(CCCC(F)(F)F)c1nccc(-c2cnn3ncccc23)n1  remaining binding (binding; 1 µM): 97%
Cc1cnc(Nc2ccc(C(=O)N3CCC(N4CCCC4)CC3)cc2)nc1-c1cc2ccccc2s1  remaining binding (binding, competition with immobilised ligand; 1 µM): 15%
